A short description of data set [1]: Toxicity in immunodeficient mouse assessed as body weight change at 100 mg/kg,ip QD for 5 days. The format is organism-based. Conditions: in vivo, 120 h, time 5 day.
The nature of data set [2]: Antitumor activity in high alert medicated patient derived human GBM1 cells xenografted in immunodeficient nude mouse model assessed as change in tumor volume at 50 mg/kg,ip QD and measured after 11 days relative to control. The format is functional. The following applies: time 11 day. The gist of the method: (§1)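 Female athymic nude mice bearing subcutaneous GBM1-HAM PDX fragments (20 mm³); treatment began day 11 post-implant at tumour volumes 75-196 mm³, 10 per group. Compound i.p. daily in cyclodextrin vehicle (17 days alone, 27 days in combination); temozolomide 42 mg/kg p.o. daily for 5 days in PBS/glucose/Tween 80. Calliper volumes three times weekly; body weight and clinical signs monitored.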
In general terms: In xenograft studies the graft and the host belong to different species.

Data set [3] can be described thus: Metabolic stability in mouse liver microsomes assessed as compound remaining at 2.5 uM and measured after 45 mins in absence of NADPH by LC-MS/MS analysis. The following applies: read-out: Stability. The class given is ADME, Microsome. (In general: Liver microsomes are vesicles of endoplasmic reticulum, rich in cytochrome P450 enzymes.)
Data set [4] is described as follows: Toxicity in immunodeficient nude mouse model xenografted with high alert medicated patient derived human GBM1 cells assessed as clinical symptoms at 50 mg/kg,ip QD for 27 days cotreatment with Temozolomide at 42 mg/kg,po QD for 5 days. The format is organism-based. The following applies: in vivo, 648 h, time 27 day. An outline of the steps:
as §1

Data set [5] in a line: Antitumor activity in high alert medicated patient derived human GBM1 cells xenografted in immunodeficient nude mouse model assessed as tumor growth inhibition at 20 mg/kg,ip QD cotreatment with Temozolomide at 42 mg/kg,po QD and measured after 11 days. The format is functional. Conditions: GBM1, 264 h. An outline of the steps: as §1
The nature of data set [6]: Metabolic stability in mouse liver microsomes assessed as compound remaining at 2.5 uM and measured after 45 mins in presence of NADPH by LC-MS/MS analysis. The format is ADME, Microsome. Conditions: read-out: Stability.
A further data set has as its system U-87 MG. The experiment in a line: Antiproliferative activity against human U-87 MG cells assessed as inhibition of cell proliferation incubated for 72 hrs by CellTiter-Glo luminescent assay. The class given is functional, cell-based, U-87MG ATCC. The gist of the method:
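A549 in RPMI 1640 and U-87MG in DMEM, each with 10% FCS and 1% glutamine, at 37 °C and 5% CO₂. Cells seeded at 3000/well, dosed the next day, treated 72 h. Viability read by CellTiter-Glo luminescence with DMSO-treated cells set to 100%. IC50 taken from survival curves over three independent experiments.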

The nature of data set [7]: Metabolic stability in mouse plasma assessed as half life at 5 uM and measured upto 120 mins by UPLC-MS/MS analysis. The format is ADME, cell-free. The gist of the method: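 Male mouse plasma at 37 °C with compound added from a 5 µM solution […]. Sampled at 0, 15, 30, 45, 60 and 120 min, quenched with acetonitrile and read by LC-MS/MS (MRM) in duplicate. Procaine positive control. Remaining % and t1/2 derived from MRM area relative to t = 0.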

The target of data set [8] is T1, Oxysterol-binding protein 1 (Homo sapiens) (UniProt P22059).
T1 sequence (whole entry): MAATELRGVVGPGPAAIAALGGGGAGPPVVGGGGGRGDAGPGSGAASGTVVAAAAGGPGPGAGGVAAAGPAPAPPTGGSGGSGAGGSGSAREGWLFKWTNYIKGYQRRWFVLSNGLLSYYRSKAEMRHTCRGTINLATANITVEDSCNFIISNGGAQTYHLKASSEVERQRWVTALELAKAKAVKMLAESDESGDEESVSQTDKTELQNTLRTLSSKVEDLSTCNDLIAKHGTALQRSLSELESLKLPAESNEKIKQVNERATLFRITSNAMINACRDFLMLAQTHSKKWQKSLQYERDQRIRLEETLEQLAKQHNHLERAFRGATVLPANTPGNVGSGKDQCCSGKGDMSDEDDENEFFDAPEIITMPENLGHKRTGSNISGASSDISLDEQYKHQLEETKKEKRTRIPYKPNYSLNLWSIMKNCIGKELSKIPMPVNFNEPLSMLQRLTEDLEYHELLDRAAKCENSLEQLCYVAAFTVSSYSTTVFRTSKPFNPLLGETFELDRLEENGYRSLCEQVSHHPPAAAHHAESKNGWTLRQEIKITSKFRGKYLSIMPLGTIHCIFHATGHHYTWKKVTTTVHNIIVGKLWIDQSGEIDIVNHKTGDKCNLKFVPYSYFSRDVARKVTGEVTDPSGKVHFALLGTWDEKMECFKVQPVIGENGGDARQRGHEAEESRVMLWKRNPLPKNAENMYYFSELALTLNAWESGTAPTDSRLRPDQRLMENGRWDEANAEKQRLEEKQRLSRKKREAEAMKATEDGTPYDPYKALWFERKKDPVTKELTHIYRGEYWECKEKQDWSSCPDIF
The experiment in a line: Inhibition of human OSBP in human hTERT-RPE1 cells assessed as increase in OSBP recruitment at TGN and measured after 4 hrs by confocal microscopy. The format is cell-based.

Data set [9] in a line: Antitumor activity in high alert medicated patient derived human GBM1 cells xenografted in immunodeficient nude mouse model assessed as T/C ratio at 50 mg/kg,ip QD cotreatment with Temozolomide at 42 mg/kg,po QD and measured from 9 to 11 days. The class given is functional. The following applies: time 9-11 day. An outline of the steps:
as §1

The target in the next data set is mTORC2 (Homo sapiens) (UniProt P42345+Q6R327+Q9BVC4+Q9BPZ7). Briefly: Inhibition of mTORC2 signalling in human U-87 MG cells assessed as decrease in AKT phosphorylation at S473 residue at 0.05 to 1 uM incubated for 48 hrs by Western blot analysis. The format is cell-based. An outline of the steps: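 U-87 MG cells cultured two days, then exposed 48 h to increasing doses. Lysed in RIPA with protease inhibitors; 5 µg protein run on 4-20% SDS gels and transferred to PVDF. Probed for phospho/total AKT, S6, S6K, P62 and LC3, detected by ECL. Band intensities normalized to β-actin.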

Data set [10] can be described thus: Antitumor activity in high alert medicated patient derived human GBM1 cells xenografted in immunodeficient nude mouse model assessed as T/C ratio at 50 mg/kg,ip QD and measured after 9 to 11 days. The class given is functional. Conditions: time 9-11 day. The gist of the method:
as §1

A short description of data set [11]: Metabolic stability in mouse liver microsomes assessed as intrinsic clearance at 2.5 uM and measured upto 45 mins in presence of NADPH by LC-MS/MS analysis. The class given is ADME, Microsome. The following applies: read-out: CLH.
Data set [12] can be described thus: Toxicity in immunodeficient mouse assessed as clinical symptoms at 100 mg/kg,ip QD for 5 days. The format is organism-based. Conditions: in vivo, 120 h, time 5 day.
The nature of data set [13]: Prodrug conversion in Swiss mouse plasma assessed as half life of (2R,4aR,9aR)-7-((E)-2-(5-hydroxy-2,2-dimethylchroman-7-yl)vinyl)-1,1,4a-trimethyl-2,3,4,4a,9,9a-hexahydro-1H-xanthene-2,5-diol metabolite at 20 mg/kg, IP and measured upto 6 hrs by LC-MS/MS analysis. The following applies: in vivo. The format is ADME, organism-based. The gist of the method:
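Male Swiss mice (5-6 weeks, 3 per dose) given a single i.p. dose of prodrug, 2.5 mg/mL in 15% hydroxypropyl-β-cyclodextrin in 65 mM phosphate pH 7.4. Retro-orbital blood taken at 5, 15, 30 min and 1, 3, 6 h; plasma acetonitrile-precipitated. Parent and metabolite quantified by LC-MS/MS with a 1-2,000 ng/mL calibration.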

The source made the active and inactive calls. No cut-off for these calls is given here.

As for `CC1(C)CCc2c(O)cc(/C=C/c3cc(O)c4c(c3)C[C@@H]3C(C)(C)[C@H](OC=O)CC[C@@]3(C)O4)cc2O1`, the Activity entry in data set [1] is given as “Non-Toxic”; in data set [2], 625.61%; in data set [4], “Non-Toxic”; in data set [12], “Non-Toxic”. Also, the remaining at 0.75 h, 2.5 µM amounted to 16% in [3] and 5.3% in data set [6]. Moreover, in [5], the TGDI at 20 mg/kg was determined as 1.75. Besides, the IC50 in the data set with U-87 MG was found to be 12.4 nM. Also, the half-life at 5 µM in data set [7] turned out to be 51 min. In addition, in [8], the inhibition entry was “inactive”. In addition, the T/C stood at 41.43% in data set [9] and 70.05% in [10]. The inhibition result at mTORC2 (Homo sapiens) was “Dose-Dependent Effect”. In addition, in data set [11], the microsomal CLint at 2.5 µM turned out to be 120 µL/min/mg. The t1/2 in data set [13] came to 120 min.

For orientation: IC50 means the concentration at which inhibition is half-maximal. The term half-life denotes the time in which the quantity being followed falls by half. A word on the T/C: it is the ratio of treated to control.

The values above are taken from ChEMBL document CHEMBL5370602, “Structure-Based Design of a Lead Compound Derived from Natural Schweinfurthins with Antitumor Properties That Target Oxysterol-Binding Protein” (J Med Chem, 2023).
